From ChEMBL document CHEMBL2346576, “α-Selective glycosylation affords mucin-related GalNAc amino acids and diketopiperazines active on Trypanosoma cruzi” (Bioorg Med Chem, 2013)
Active and inactive are the calls of the source. No cut-off for these calls is given here.

Legend:
[1] = Cytotoxicity against C57BL/6 mouse spleen cell assessed as cell death at 7.8 to 500 uM after 24 hrs by propidium iodide staining based flow cytometry; format: tissue-based
Procedure, shortened: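 Spleen cells from C57BL/6 mice were dissociated, red cells lysed for 5 min (0.17 M Tris-HCl pH 7.5 : 0.16 M NH4Cl, 1:9), and cells grown in RPMI 1640 with 10% FBS and antibiotics at 5×10^5 cells/well with compounds for 24 h at 37 °C. The positive control was 0.5% Tween 20. Dead cells were stained with 10 µg/mL propidium iodide and counted by flow cytometry. Three independent experiments were run in duplicate.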

Trypanosoma cruzi [2] = assay: Antitrypanosomal activity against trypomastigote form of Trypanosoma cruzi Tulahuen expressing beta galactosidase infected in rhesus monkey LLC-MK2 cells assessed as inhibition of parasite viability treated at 24 hrs post-infection measured after 4 days by CPRG based colorimetric assay; format: functional, organism-based
Procedure, shortened: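 LLC-MK2 cells at 2×10^3/well in phenol red-free RPMI, grown 24 h, infected with 1×10^4 Tulahuen-lacZ trypomastigotes. Compound added 24 h later at 0.5–0.0035 mM (8 concentrations). After 4 days, PBS with 0.5% Triton X-100 and 100 μM CPRG added; 4 h at 37 °C, absorbance 570 nm. IC50 from three independent experiments, each in duplicate.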

[3] = Inhibition of C-terminal truncated recombinant Trypanosoma cruzi trans-sialidase assessed as decrease in substrate MuNANA hydrolysis at 1 mM preincubated with enzyme for 10 mins prior to substrate addition measured after 10 mins by continuous fluorimetric assay
Procedure, shortened: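 His-tagged 70 kDa recombinant enzyme retaining the catalytic N-terminal domain. Run in triplicate in phosphate buffer pH 7.4; enzyme and inhibitor (25 µL of 4.0 mM solution) preincubated 10 min at 26 °C. MuNANA then added to 0.1 mM final; fluorescence of released Mu read after 10 min (ex 360/em 460 nm). %I = 100×(1−Vi/V0); pyridoxal phosphate as control.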

Trypanosoma cruzi [4] = assay: (§1) Antitrypanosomal activity against amastigote form of Trypanosoma cruzi Tulahuen infected in african green monkey Vero cells assessed as decrease in number of intracellular parasites treated after removal of parasite on cell supernatant following 12 hrs of infection measured after 24 hrs by Giemsa staining based optical microscopy; format: functional, organism-based
Procedure, shortened: (§2)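 Vero cells plated at 2×10^4/well on 8-well chamber slides; after 12 h infected with 2×10^5 trypomastigotes/well for 12 h, washed with PBS, then compound added for 24 h at 37 °C. Giemsa-stained, parasites per cell counted by light microscopy in at least 200 cells/well. Two independent experiments, each in triplicate.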

[5] = Inhibition of C-terminal truncated recombinant Trypanosoma cruzi trans-sialidase assessed as decrease in substrate MuNANA hydrolysis preincubated with enzyme for 10 mins prior to substrate addition measured after 10 mins by continuous fluorimetric assay
Trypanosoma cruzi [6] = assay: as §1, with “parasites at 0.06 to 0.5 mM” for “parasites”; format: functional, organism-based; procedure, shortened: as §2

In the case of `CC(=O)N[C@H]1[C@@H](OC[C@H](N)C(=O)O)O[C@H](CO)[C@H](O)[C@@H]1O`, the Activity [1] is reported as “Non-toxic”, the IC50 (Trypanosoma cruzi [2]) is reported as greater than 500 µM and the inhibition [3] is reported as 57%.

For `CC(=O)N[C@H]1[C@@H](O[C@H](C)[C@@H]2NC(=O)[C@H](CC(=O)O)NC2=O)O[C@H](CO)[C@H](O)[C@@H]1O`, the Activity [1] was “Non-toxic”, the Activity (Trypanosoma cruzi [4]) was “Dose-dependent effect” and the IC50 (Trypanosoma cruzi [2]) was 124 µM. The inhibition [3] was 13%.

With `CC(=O)N[C@H]1[C@@H](O[C@H](C)[C@H](N)C(=O)O)O[C@H](CO)[C@H](O)[C@@H]1O` the Activity [1] was “Non-toxic”, the IC50 (Trypanosoma cruzi [2]) was greater than 500 µM and the inhibition [3] was 79%. It also gave an IC50 [5] of 320 µM.

In the case of `CC(=O)N[C@H]1[C@@H](OC[C@@H]2NC(=O)[C@H](CC(=O)O)NC2=O)O[C@H](CO)[C@H](O)[C@@H]1O`, the Activity [1] is reported as “Non-toxic”, the IC50 (Trypanosoma cruzi [2]) is reported as 282 µM and the inhibition [3] is reported as 25%.

For `O=C(Cn1ccnc1[N+](=O)[O-])NCc1ccccc1` [BENZNIDAZOLE], the IC50 (Trypanosoma cruzi [2]) was 30 µM and the Activity (Trypanosoma cruzi [6]) was “Active”.
